In one assay the target is T1, Thromboxane-A synthase (Homo sapiens, UniProt P24557).
T1 sequence (P24557 whole entry): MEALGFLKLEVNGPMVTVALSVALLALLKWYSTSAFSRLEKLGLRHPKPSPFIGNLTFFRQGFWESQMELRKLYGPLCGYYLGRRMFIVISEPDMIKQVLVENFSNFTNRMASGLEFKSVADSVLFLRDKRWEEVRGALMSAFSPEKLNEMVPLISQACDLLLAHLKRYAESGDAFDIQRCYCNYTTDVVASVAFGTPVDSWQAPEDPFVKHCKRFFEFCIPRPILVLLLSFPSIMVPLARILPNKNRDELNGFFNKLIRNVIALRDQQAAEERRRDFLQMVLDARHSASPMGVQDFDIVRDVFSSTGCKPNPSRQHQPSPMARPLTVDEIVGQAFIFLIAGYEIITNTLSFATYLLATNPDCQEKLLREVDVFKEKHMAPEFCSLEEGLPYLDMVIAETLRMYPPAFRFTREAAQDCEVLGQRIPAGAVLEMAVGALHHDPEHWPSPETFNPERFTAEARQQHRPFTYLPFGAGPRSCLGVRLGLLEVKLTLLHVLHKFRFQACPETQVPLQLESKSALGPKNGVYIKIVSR
Nature of the assay: In vitro inhibition of Thromboxane A2 synthase.

In assay [1] the test system is Cavia porcellus. Nature of the assay: Ex vivo inhibition of U-46,619-induced aggregation of guinea pig platelets after peroral administration of 10 mg/kg dose at 1 hr time. The conditions noted are these: route oral. In kind it is functional. An outline of the steps:
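Fasted (12-16 h) male Hartley guinea pigs (350-400 g), 3-6 per group, dosed orally in a 3% fortified cornstarch suspension vehicle. At 1 h (or 6 h), animals under methoxyflurane anaesthesia were bled by cardiac puncture into citrate (0.0129 M final). PRP (500g, 7 min) was stirred 1 min at 37 °C, then U 46619 added. Result reported as EC50 drug-treated / EC50 vehicle.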

The species named for assay [2] is Homo sapiens. Nature of the assay: Evaluated in vitro for the inhibition of U 46619 induced aggregation of platelet-rich plasma. An outline of the steps: (§1)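 Antagonism of aggregation induced by the PGH2/TxA2 mimetic U 46619, run in human washed platelets (WP) and in platelet-rich plasma (PRP); IC50 reported. Values come from one or two determinations.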
Assay [3] is filed under the species Homo sapiens. Nature of the assay: In vitro inhibition of U 46619 induced aggregation of washed platelets. In a few lines: as §1
The next assay is filed under the species Canis familiaris. Nature of the assay: Evaluated for contraction of dog saphenous vein. In kind it is functional, organism-based. The settings on record: Canis lupus familiaris, read-out: pA2 (converted). An outline of the steps:
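Dog saphenous vein rings contracted with U 46619; antagonism expressed as pA2. Number of determinations = 1, with more than 12 rings per determination and a single drug concentration applied to each ring.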

The species entered for assay [4] is Homo sapiens. Put plainly: In vitro inhibition of U 46619 induced aggregation of washed platelets(WP). An outline of the steps: as §1
For assay [5], the species on record is Cavia porcellus. Nature of the assay: Inhibition of bronchoconstriction in guinea pigs. The class given is functional. The settings on record: Lung. An outline of the steps: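 Guinea pigs with cannulated trachea, ventilated at 40 strokes/min, given succinylcholine (1.0 mg/kg). Arachidonic acid priming dose 0.25 mg/kg iv, then 0.5 mg/kg iv. Test compound was then given as an iv bolus, with a 0.5 mg/kg AA challenge 5 min later. Peak insufflation pressure expressed as % of control. Five doses (0.1-1000 µg/kg), 6-8 animals per dose, ED50 derived.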

Assay [6] deals with Cavia porcellus. Nature of the assay: Ex vivo inhibition of U-46,619-induced aggregation of guinea pig platelets after peroral administration of 10 mg/kg dose at 6 hr time. In kind it is functional. The conditions noted are these: route oral. In a few lines:
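Male Hartley guinea pigs (350-400 g), fasted 12-16 h, dosed orally in 3% fortified cornstarch suspension vehicle; groups of three to six. At 6 h, cardiac-puncture blood drawn under methoxyflurane into citrate (0.0129 M final). PRP obtained at 500g, 7 min. PRP preincubated 1 min at 37 °C with stirring, then U 46619 added. Aggregation ratio = EC50 drug-treated/EC50 vehicle-treated.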

`CC(C)(CC(CCCCNS(=O)(=O)c1ccc(Cl)cc1)CCCc1cccnc1)C(=O)O` (centres undefined): the IC50 against Thromboxane-A synthase was determined as 20 nM; in the assay listed under Homo sapiens [2], 3700 nM; in the assay filed under Homo sapiens [3], 18 nM. Moreover, the Concentration ratio with Cavia porcellus [1] stood at 8.7. Further, the Kb in the assay filed under Canis familiaris is 1 nM.
With `O=C(O)CCC(CCCCNS(=O)(=O)c1ccc(Cl)cc1)CCCn1ccnc1` (centres undefined), the values for the IC50 against Thromboxane-A synthase, in the assay filed under Homo sapiens [2] and in the assay listed under Homo sapiens [3] were 3 nM, 3700 nM and 980 nM, respectively. Besides, the Kb in the assay filed under Canis familiaris was 5.5 nM.
Take `O=C(O)/C=C/C(CCCCNS(=O)(=O)c1ccc(Cl)cc1)CCCc1cccnc1` (centres undefined): the figures for the half-maximal inhibitory concentration (IC50) against Thromboxane-A synthase, in the assay listed under Homo sapiens [2] and in the assay filed under Homo sapiens [3] were 10 nM, 770 nM and 70 nM, respectively.
As to `O=S(=O)(NCCCCC(CCCO)CCCc1cccnc1)c1ccc(Cl)cc1` (centres undefined), the IC50 against Thromboxane-A synthase is 70 nM; in the assay filed under Homo sapiens [3], 2360 nM.
For `NC(=O)CCC(CCCCNS(=O)(=O)c1ccc(Cl)cc1)CCCc1cccnc1` (centres undefined), the half-inhibitory concentration (IC50) on Thromboxane-A synthase is 60 nM; in the assay filed under Homo sapiens [3], greater than 10000 nM.
With `O=C(O)CCC(CCCCNS(=O)(=O)c1ccc(Cl)cc1)CCCc1ccc[n+]([O-])c1` (centres undefined), the IC50 was 3 nM at Thromboxane-A synthase, 8700 nM in the assay filed under Homo sapiens [2] and 500 nM in the assay listed under Homo sapiens [3]. In addition, in the assay listed under Canis familiaris, the Kb is 7.41 nM.
In the case of `O=C(O)CCC(CCCCNS(=O)(=O)c1ccc2ccccc2c1)CCCc1cccnc1` (centres undefined), the IC50 against Thromboxane-A synthase was determined as 1.5 nM; in the assay filed under Homo sapiens [2], 2800 nM; in the assay listed under Homo sapiens [3] it was 240 nM.
Turning to `O=C(O)CCC(CCCCNS(=O)(=O)c1ccc(F)cc1)CCCc1cccnc1` (centres undefined), the IC50 was 1 nM against Thromboxane-A synthase, greater than 30000 nM in the assay listed under Homo sapiens [2] and 108 nM in the assay listed under Homo sapiens [3].
With `O=C(O)CCC(C/C=C/c1cccnc1)CCCCNS(=O)(=O)c1ccc(Cl)cc1` (centres undefined), the IC50 against Thromboxane-A synthase was 7 nM; in the assay listed under Homo sapiens [2], 1190 nM; in the assay listed under Homo sapiens [3] it was 27 nM. Further, the Kb in the assay listed under Canis familiaris is 0.603 nM.
Consider `O=C(O)CCC(CCCCNS(=O)(=O)c1ccc(Cl)cc1)CCn1ccnc1` (centres undefined), for which the IC50 on Thromboxane-A synthase worked out at 40 nM; in the assay listed under Homo sapiens [3], 1520 nM. Moreover, the Kb in the assay listed under Canis familiaris is 34.7 nM.
As to `CC(CC(CCCCNS(=O)(=O)c1ccc(Cl)cc1)CCCc1cccnc1)C(=O)O` (centres undefined), the IC50 is 3 nM at Thromboxane-A synthase, 2900 nM in the assay listed under Homo sapiens [2] and 53 nM in the assay listed under Homo sapiens [3]. The Concentration ratio with Cavia porcellus [1] was 9. In addition, the Kb in the assay filed under Canis familiaris is 1.48 nM.
Take `O=C(O)C(CCCCNS(=O)(=O)c1ccc(Cl)cc1)CCCc1cccnc1` (centres undefined): the IC50 amounted to 90 nM against Thromboxane-A synthase and 9300 nM in the assay listed under Homo sapiens [4].
With `O=C(O)C(=O)NC(CCCCNS(=O)(=O)c1ccc(Cl)cc1)CCCc1cccnc1` (centres undefined), the values for the IC50 against Thromboxane-A synthase, in the assay filed under Homo sapiens [2] and in the assay listed under Homo sapiens [3] were 150 nM, 11300 nM and 590 nM, respectively. In the assay listed under Canis familiaris, the Kb is 1.86 nM.
Turning to `Cc1ccncc1CCCC(CCCCNS(=O)(=O)c1ccc(Cl)cc1)CCC(=O)O` (centres undefined), the IC50 against Thromboxane-A synthase worked out at 1 nM; in the assay filed under Homo sapiens [2] it was 4860 nM; in the assay filed under Homo sapiens [3], 6 nM.
As to `[N-]=[N+]=Nc1ccc(S(=O)(=O)NCCCCC(CCCc2cccnc2)CCC(=O)O)cc1` (centres undefined), the half-inhibitory concentration (IC50) against Thromboxane-A synthase turned out to be 4 nM; in the assay filed under Homo sapiens [2] it was 2000 nM; in the assay listed under Homo sapiens [3] it was 35 nM.
Consider `CS(=O)(=O)c1ccc(S(=O)(=O)NCCCCC(CCCc2cccnc2)CCC(=O)O)cc1` (centres undefined), for which the IC50 on Thromboxane-A synthase is 4 nM; in the assay filed under Homo sapiens [3] it was greater than 10000 nM.
As to `O=S(=O)(NCCCCC(CCCc1cccnc1)CCC1N=NN=N1)c1ccc(Cl)cc1` (centres undefined), the IC50 turned out to be 5 nM against Thromboxane-A synthase, 910 nM in the assay listed under Homo sapiens [2] and 22 nM in the assay listed under Homo sapiens [3]. For the same compound, the Concentration ratio in the assay with Cavia porcellus [1] is on record as 10. Besides, the Kb in the assay filed under Canis familiaris was 0.468 nM.
With `O=C(O)CCC(CCCCNS(=O)(=O)c1ccc(C(F)(F)F)cc1)CCCc1cccnc1` (centres undefined), the 50% inhibitory concentration (IC50) turned out to be 2 nM at Thromboxane-A synthase, 610 nM in the assay listed under Homo sapiens [2] and 230 nM in the assay listed under Homo sapiens [3].
For the compound `O=C(O)CSC(CCCCNS(=O)(=O)c1ccc(Cl)cc1)CCCc1cccnc1` (centres undefined), the half-inhibitory concentration (IC50) on Thromboxane-A synthase was 2 nM; in the assay filed under Homo sapiens [2] it was 400 nM; in the assay listed under Homo sapiens [3], 6 nM. The compound further returned an ED50 in the assay filed under Cavia porcellus [5] of 7.42 µg/kg. Moreover, in the assay with Cavia porcellus [1], the Concentration ratio is reported as 33. The Kb in the assay listed under Canis familiaris was 0.269 nM.
For `CCOC(=O)CCC(CCCCNS(=O)(=O)c1ccc(Cl)cc1)CCCc1cccnc1` (centres undefined), the Concentration ratio with Cavia porcellus [1] was 3.
Consider `O=C(O)COC(CCCCNS(=O)(=O)c1ccc(Cl)cc1)CCCc1cccnc1` (centres undefined), for which the values for the IC50 against Thromboxane-A synthase, in the assay filed under Homo sapiens [2] and in the assay filed under Homo sapiens [3] were 18 nM, 1600 nM and 15 nM, respectively. The Concentration ratio in the assay with Cavia porcellus [1] stood at 2.6.
With `COc1ccc(S(=O)(=O)NCCCCC(CCCc2cccnc2)CCC(=O)O)cc1` (centres undefined), the IC50 against Thromboxane-A synthase came out at 3 nM; in the assay filed under Homo sapiens [2] it was 1340 nM; in the assay listed under Homo sapiens [3], 220 nM.
Take `O=C(O)CC(CCCCNS(=O)(=O)c1ccc(Cl)cc1)CCCc1cccnc1` (centres undefined): the IC50 against Thromboxane-A synthase is 7 nM; in the assay listed under Homo sapiens [3], 200 nM. Besides, the Kb in the assay filed under Canis familiaris is 3.72 nM.
With `Cc1ccc(S(=O)(=O)NCCCCC(CCCc2cccnc2)CCC(=O)O)cc1` (centres undefined), the IC50 on Thromboxane-A synthase was 1 nM; in the assay listed under Homo sapiens [2], 15200 nM; in the assay filed under Homo sapiens [3], 58 nM. For the same compound, the Kb in the assay filed under Canis familiaris is 1.55 nM.
`O=C(O)CCC(CCCCNS(=O)(=O)c1ccc(Cl)cc1)CCOc1cccnc1` (centres undefined): the figures for the IC50 on Thromboxane-A synthase, in the assay filed under Homo sapiens [2] and in the assay filed under Homo sapiens [3] were 3 nM, 280 nM and 13 nM, respectively. Also, in the assay listed under Cavia porcellus [5], the ED50 was 5.2 µg/kg. Also, the Concentration ratio in the assay with Cavia porcellus [6] and with Cavia porcellus [1] was greater than 100 each time. In the assay listed under Canis familiaris, the Kb is 0.398 nM.
At Thromboxane-A synthase, `O=C(O)CCC(CCCCNS(=O)(=O)c1ccc(Cl)cc1)CCCc1cccnc1` (centres undefined) displayed an IC50 of 20 nM. In the assay listed under Cavia porcellus [5], this compound returned a median effective dose (ED50) of 5.75 µg/kg. In addition, the Concentration ratio is given as 11.8 in the assay with Cavia porcellus [6] and 27.3 with Cavia porcellus [1].
Compound `O=C(O)CCCCO/N=C(/c1cccnc1)c1cccc(C(F)(F)F)c1` [RIDOGREL] had an ED50 in the assay filed under Cavia porcellus [5] of 48.3 µg/kg. Further, in the assay with Cavia porcellus [1], the Concentration ratio came to 5.6.

By IC50 is commonly meant the concentration that gives 50% inhibition. What is called ED50 is the dose that gives a 50% effect, or the effect in half of the subjects.

(Values after ChEMBL document CHEMBL1126283, “Thromboxane receptor antagonism combined with thromboxane synthase inhibition. 4. 8-[[(4-Chlorophenyl)sulfonyl]amino]-4-(3-(3-pyridinyl) propyl)octanoic acid and analogs” (J Med Chem, 1992).)
